What was measured:
[1] = system: R4A antibody binding to murine glomeruli; experiment: Kidney glomeruli R4A binding assay; design: species or system mouse; conditions: R4A 20 µg/mL preincubated with compound at 50 µM
In short: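 Glomeruli isolated from mice and adhered to glass slides. R4A was preincubated with test compound for 1 h at 37 °C, then applied to the glomeruli for 1 h at room temperature. Slides were washed with PBS. Bound antibody was detected with FITC-conjugated anti-mouse IgG and imaged by fluorescence microscopy.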

[2] = system: R4A monoclonal antibody (anti-dsDNA) binding to DWEYS peptide; experiment: Competitive inhibition ELISA: R4A antibody binding to DWEYS-coated plates; design: species or system mouse
In short: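 D-DWEYS peptide at 20 µg/mL in PBS pH 7.2 coated overnight at 37 °C, uncovered; blocked with 3% BSA/PBS 1 h at 37 °C. R4A (20 µg/mL) preincubated with test compound at varying concentrations 1 h at 37 °C, then added to washed wells 1 h at 37 °C. AP-goat anti-mouse IgG 1:1000, 1 h RT; pNPP substrate 30–60 min; absorbance at 405 nm.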

[3] = system: NZB/W F1 mice (SLE model); experiment: NZB/W F1 lupus model efficacy testing; type: in vivo, mouse
In short: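 Female NZB/W F1 mice, randomised to groups (initially n = 10/group), dosed from 22 weeks of age, before severe proteinuria, with test compound or vehicle at 5 mg kg−1 day−1 as two daily ip injections (2.5 mL/kg each). Weekly body weight; proteinuria every 2 weeks; serum stored at −70 °C. Blinded kidney histology scored glomerular sclerosis, cellularity, crescents and interstitial inflammation.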

[4] = Preliminary pharmacokinetics after intravenous or oral dosing; type: in vivo; conditions: iv 1 mg/kg or oral gavage 10 mg/kg, male CD-1 mice
[5] = system: R4A antibody neurotoxicity in hippocampal neurons; experiment: Neurotoxicity model: R4A injected into hippocampus, TUNEL staining; type: in vivo; conditions: R4A 20 µg/mL preincubated with 50 µM compound, injected into mouse hippocampus
In short: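 Male C57BL/6 mice (30–34 g) under 2.5% avertin ip received a 2 µL stereotaxic injection into the dorsal hippocampus (CA1) of R4A (20 µg/mL) preincubated with vehicle or test compound (50 µM).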

[6] = 5 mg/kg chronic dosing, NZB/W F1 mice, versus vehicle

Cc1c(O)cccc1C(=O)N[C@@H](CSc1ccccc1)[C@H](O)CN1C[C@H]2CCCC[C@H]2C[C@H]1C(=O)NC(C)(C)C [Compound 2, nelfinavir, reference compound]
R4A binding to glomerular antigens [1]: diminished binding to glomerular antigens
Inhibition of R4A / anti-dsDNA antibody binding in ELISA (qualitative) [2]: dose-dependently inhibited the binding of anti-dsDNA antibodies to target antigens

Cc1cccc(C)c1OCC(=O)N[C@@H](Cc1ccccc1)[C@@H](O)C[C@H](Cc1ccccc1)NC(=O)[C@H](C(C)C)N1CCCNC1=O [Compound 3, lopinavir]
Inhibition of R4A / anti-dsDNA antibody binding in ELISA (qualitative) [2]: dose-dependently inhibited the binding of anti-dsDNA antibodies to target antigens

CC(C)(C)NC[C@@H]1CC2CCCCC2CN1C[C@@H](O)[C@H](Cc1ccccc1)NC[C@H](CCN)NCC1Nc2ccccc2CC1O (stereo partly drawn) [Compound 5, 2-{[3-Amino-1-({1-benzyl-3-[3-(tert-butylamino-methyl)-octahydro-isoquinolin-2-yl]-2-hydroxy-propylamino}-methyl)-propylamino]-methyl}-1,2,3,4-tetrahydro-quinolin-3-ol]
Onset of disease ([3]; 5 mg kg−1 day−1 b.i.d. ip, NZB/W F1 mice): delayed onset of disease (26–36 weeks)
Body weights versus vehicle ([3]; 5 mg kg−1 day−1 in two daily ip injections, female NZB/W F1 mice from 22 weeks of age): similar
Kidney histology [3, 6]: preserved histology
Mouse IgG staining (autoantibody deposition) in glomeruli [3, 6]: significantly less staining for mouse IgG
Serum anti-DWEYS reactivity ([3]; 5 mg/kg chronic dosing, NZB/W F1 mice, versus vehicle sera): higher anti-DWEYS reactivity
Combined kidney pathology score ([3]; blinded histopathology, 60 weeks, versus vehicle, p < 0.05): significantly lower standard combined pathology scores
PK profile (comparative) [4]: exhibited the best PK profile
Tolerability in PK study [4]: well tolerated at the administered dose levels
R4A binding to glomerular antigens [1]: decreased the binding of R4A to kidney tissue
Neurotoxic effect of R4A (TUNEL staining, neuronal apoptosis) [5]: abrogated this neurotoxic effect

Cc1c(O)cccc1CN[C@@H](CSc1ccccc1)[C@H](O)CN1C[C@H]2CCCC[C@H]2C[C@H]1CNC(C)(C)C [Compound 6, 3-({3-[3-(tert-Butylaminomethyl)octahydroisoquinolin-2-yl]-2-hydroxy-1-phenylsulfanylmethylpropylamino}methyl)-2-methylphenol]
R4A binding to glomerular antigens [1]: decreased the binding of R4A to kidney tissue
Neurotoxic effect of R4A (TUNEL staining, neuronal apoptosis) [5]: abrogated this neurotoxic effect

CNCCCN[C@H](CN[C@@H](Cc1ccccc1)C[C@H](O)[C@H](Cc1ccccc1)NCCOc1c(C)cccc1C)C(C)C [Compound 7, 2-[2-(2,6-Dimethylphenoxy)ethylamino]-5-[3-methyl-2-(3-methylaminopropylamino)butylamino]-1,6-diphenylhexan-3-ol]
R4A binding to glomerular antigens [1]: decreased the binding of R4A to kidney tissue

saquinavir [Compound 1, reference compound]
R4A binding to glomerular antigens [1]: diminished binding to glomerular antigens
Inhibition of R4A / anti-dsDNA antibody binding in ELISA (qualitative) [2]: dose-dependently inhibited the binding of anti-dsDNA antibodies to target antigens
